The list is not random: actives were taken first. Their share in the collection is about 3.1%.
OX1R antag-1 – antagonists of human orexin 1 receptor; CHO/OX1R cells, Fluo-8 calcium fluorescence, orexin A; 330,000 compounds, 0.43% hits; inhibition, % at 5 µM; AID 434989;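 active = inhibition above its plate's threshold, mean inhibition of all tested compounds on the plate plus 3 SD, cut at about 37% in these data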;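 also: 0% = orexin A challenge wells and 100% = SB-334867-A antagonist wells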
CHO parental Ca – counter-screen for OX1R antagonists: effect in parental CHO cells | parental CHO-K1, ATP-induced calcium, Fluo-8 fluorescence | inhibition, % at 5.6 µM | 330,000 compounds, 0.63% hits;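 active = inhibition above that plate's mean sample inhibition plus 3 SD, cut at about 26% in these data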;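 also: 0% = ATP-challenged DMSO wells and 100% = DMSO wells without ATP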
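Test system: untransfected parental CHO cell line. Compound: one dose, 5.6 µM nominal. Detection: intracellular calcium via Fluo-8 no-wash fluorescent dye. Measure: % inhibition. Benchmarks: ATP-challenged DMSO wells low, unchallenged DMSO wells high.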
GalR3 antagonist – blocks the human galanin receptor 3; AID 651719; 360,000 compounds, 0.44% hits; inhibition, % at 3 µM; HEK293 GalR3-CNG cAMP membrane potential fluorescence; galR3 body fused to GalR1 C-terminus;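 active = inhibition above the screen-wide average plus 3 SD, cut at about 13% in these data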;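 also: forskolin and galanin both at EC90 stimulate the cells; cAMP rise reported by CNG channel membrane potential dye signal; 0% = forskolin plus galanin with DMSO and 100% = forskolin alone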
Target sequence (O60755 1-299 limits assumed): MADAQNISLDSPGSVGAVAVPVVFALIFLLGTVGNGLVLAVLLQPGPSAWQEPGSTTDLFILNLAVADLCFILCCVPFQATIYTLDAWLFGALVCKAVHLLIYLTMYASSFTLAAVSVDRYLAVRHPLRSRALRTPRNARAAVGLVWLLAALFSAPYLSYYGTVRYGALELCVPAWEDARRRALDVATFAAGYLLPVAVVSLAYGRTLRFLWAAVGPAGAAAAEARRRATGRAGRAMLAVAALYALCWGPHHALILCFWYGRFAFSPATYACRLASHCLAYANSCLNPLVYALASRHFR
GPR7 antag – blocks human GPR7 receptor signaling; P48145; GPR7-expressing cells, fluorescence antagonist assay; inhibition, % at 4.4 µM; 290,000 compounds, 1.1% hits; in the data active = inhibition above about 16%, passing the limit was not always enough;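 also: cells stimulated with the agonist NPW; 0% = agonist with vehicle and 100% = vehicle without agonist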
Target sequence (P48145 whole entry, looked up): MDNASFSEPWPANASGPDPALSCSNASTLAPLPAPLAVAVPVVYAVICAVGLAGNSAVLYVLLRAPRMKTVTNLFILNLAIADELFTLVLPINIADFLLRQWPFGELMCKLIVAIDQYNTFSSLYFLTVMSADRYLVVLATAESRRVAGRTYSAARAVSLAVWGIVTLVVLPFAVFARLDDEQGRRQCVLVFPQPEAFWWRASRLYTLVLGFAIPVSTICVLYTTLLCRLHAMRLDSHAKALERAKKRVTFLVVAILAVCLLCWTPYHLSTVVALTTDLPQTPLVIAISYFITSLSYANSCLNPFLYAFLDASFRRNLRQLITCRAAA
OX1R antag-2 – OX1R (human) antagonism; O43613; OX1R-expressing cells, FRET antagonist read-out; inhibition, % at 6.6 µM; 330,000 compounds, 1.8% hits; in the data active = inhibition mostly above about 38%, no sharp cut-off; inactive = mostly below about 40%;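 also: 0% = agonist challenge alone and 100% = reference antagonist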
OX1R Ca confirm – OX1R (human) antagonism, confirmed; shares compounds with OX1R antag-1; CHO/OX1R cells, orexin A calcium Fluo-8 fluorescence; inhibition, % at 5 µM; 1,100 compounds, 38% hits; in the data active = inhibition above about 29%;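 also: 0% = agonist challenge alone and 100% = reference antagonist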
CHO Ca triplic – signal in parental CHO cells, OX1R antagonist counter-screen. AID 492965. 1,100 compounds, 9.3% hits. inhibition, % at 5.6 µM. parental CHO-K1, ATP-induced calcium, Fluo-8 fluorescence. shares compounds with OX1R antag-1;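 active = inhibition above a per-plate limit, the mean inhibition of that plate's test compounds plus 3 SD, cut at about 25% in these data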;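 also: 0% = ATP challenge with DMSO and 100% = DMSO without ATP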
* hit, by the source's call; x = not tested or not shown.

SMILES	OX1R antag-1	CHO parental Ca	GalR3 antagonist	GPR7 antag	OX1R antag-2	OX1R Ca confirm	CHO Ca triplic
O=C(CSC1=Nc2ccccc2C2CC=NN12)NCc1ccco1 (stereo unspecified)	57*	-4	1	x	33	24	4
O=C(c1ccc(Cl)cc1[N+](=O)[O-])N1CCOCC1	-14	-3	-2	-6	24	x	x
CCN1C(=O)/C(=C/C=C2\N(CC)c3cc(S(=O)(=O)N(C)C)ccc3N2c2ccccc2)SC1=S	30	15	-5	-3	15	72*	68*
Cc1cccn2c(=O)c3cc(C(=O)NCc4ccco4)c(=N)n(C(C)C)c3nc12	-30	-26	-4	-20	38	x	x
CNc1snc(C)c1C(=O)OCC(=O)c1ccc(Cl)cc1	37	2	-1	x	19	16	45*
O=C(NN1C(=O)/C(=C/c2ccc(O)cc2)SC1=S)c1ccccc1O	31	15	-4	18	2	11	14
Cc1ccc(S(=O)(=O)N2C[C@@H]3[C@H]4CC[C@H](C4)[C@@H]3[C@@H](C)[C@H]2c2ccco2)cc1	82*	-7	-7	x	28	3	23
Cc1cc(O)c(-c2cc(C(=O)Nc3ccc(S(=O)(=O)N4CCOCC4)cc3)[nH]n2)cc1C	-18	-4	1	-1	9	x	x
COc1ccc(C(=O)NNC(=S)NC(=O)c2ccco2)cc1	31	3	0	-9	8	6	19
Cc1ccc(C)c(OCC(=O)N/N=C/c2c(C)nn(-c3ccccc3)c2Cl)c1	34	-20	-2	5	31	10	-9
Cc1ccc(C)n1-c1nn(S(=O)(=O)c2cccc3cccnc23)c2cccc(F)c12	39*	-19	2	-19	71	30*	-8
NS(=O)(=O)c1ccc(CNC(=O)C(Cc2ccccc2)NS(=O)(=O)c2ccccc2F)cc1 (stereo unspecified)	26	-1	-8	3	-12	-1	-6
O=C(O)c1ccc(N2C(=O)CC(SC(=NCc3ccc4c(c3)OCO4)Nc3ccc(F)cc3)C2=O)cc1 (stereo unspecified)	32	6	-5	6	28	31*	-3
OC(CN1CCC(Cc2ccccc2)CC1)c1ccccc1 (stereo unspecified)	-36	-18	-12	-18	16	x	x
Cc1ccc(S(=O)(=O)N2[C@@H](c3ccc(Cl)cc3)C(C(=O)O)=C[C@H]2C(C)(C)C)cc1	-17	-10	-5	x	17	x	x
N#Cc1c(C(F)(F)F)cc(-c2ccco2)nc1SCc1ccccn1	44	21	4	-12	5	-18	3
Cc1cc2c(c(=O)o1)[C@@]1(C(=O)N(C)c3ccccc31)C1=C(CC3(CCCCC3)OC1=O)O2	x	x	-5	x	x	x	x
CN(C)c1nc(N)nc(CSc2nc3cc(Cl)ccc3o2)n1	43	-9	-11	-21	22	27	-3
CCN1C(=O)[C@@H]2[C@@H](c3ccc(-c4ccc(F)cc4)cc3)N3CCCC[C@@]3(C(=O)OC)[C@@H]2C1=O	-32	-28	-3	x	21	x	x
CNc1cc(CSC)nc(SCc2ccc(Cl)cc2Cl)n1	53*	-12	-3	-11	36	3	-9
CCN(CC)S(=O)(=O)c1ccc2oc(C(=O)NCc3ccc(F)cc3)c(C)c2c1	25	20	-2	-3	13	0	-5
O=C(O)CC(c1ccccc1)N1C(=O)c2ccccc2C1=O (stereo unspecified)	-3	-10	3	x	5	x	x
COC(=O)C1=C(C)N(Cc2cccc(C(F)(F)F)c2)C(=NCc2ccc3c(c2)OCO3)NC1c1cccc(F)c1 (stereo unspecified)	x	x	-7	x	x	x	x
FC(F)(F)COc1ccc(-n2ccnc2)nn1	21	0	1	-14	12	3	8
CSc1cccc(NC(=O)CN(c2cc(C)ccc2C)S(C)(=O)=O)c1	26	1	1	-5	19	2	-15
SMILES	OX1R antag-1	CHO parental Ca	GalR3 antagonist	GPR7 antag	OX1R antag-2	OX1R Ca confirm	CHO Ca triplic
CC(C)c1cccc(C(C)C)c1NC(=O)COC(=O)c1ccc2c(c1)S(=O)(=O)c1ccccc1C2=O	-11	-8	-3	-15	16	x	x
Cc1cccc(-n2ncc3c2CCCC3NC(=O)C2CCOCC2)c1C (stereo unspecified)	-9	-14	-1	-5	13	x	x
O=C1Nc2ccc(S(=O)(=O)NCCC3=CCCCC3)c3cccc1c23	34	19	1	-7	61	-2	1
NS(=O)(=O)c1cccc(NC(=O)COC(=O)CC2Sc3ccccc3NC2=O)c1 (stereo unspecified)	0	-2	-6	x	11	x	x
Clc1ccc(Oc2ncnc3oc(-c4ccccc4)cc23)cc1	-6	-5	0	-3	25	x	x
COc1ccc(-c2noc(CCC(=O)NC3CCCCCC3)n2)cc1	-10	2	-8	-4	14	x	x
C[C@@H]1CN([C@@H](C)CO)C(=O)c2cccc(NC(=O)Nc3ccc(F)cc3)c2O[C@@H]1CN(C)Cc1ccc(Oc2ccccc2)cc1	52*	28	-11	x	4	62*	24
Cc1ccsc1CN(C(=O)c1ccc([N+](=O)[O-])cc1)C1CCS(=O)(=O)C1 (stereo unspecified)	-8	3	-2	-9	15	x	x
COc1ccc(C2(c3ccc(OC)cc3)NC(=O)N(CC(=O)Nc3ccc(OC(F)F)cc3)C2=O)cc1	-1	-5	-3	4	23	x	x
Cc1cc(OCC(=O)Nc2cccc(S(=O)(=O)N3CCCCC3)c2)ccc1Cl	36	3	-4	x	6	16	14
Cc1coc2c(C)c3oc(=O)c(CCC(=O)NCc4ccccn4)c(C)c3cc12	-55	-21	-6	8	21	x	x
CN1CCN(S(=O)(=O)c2ccc(NCc3ccc4c(c3)OCO4)nc2)CC1	-9	-11	-3	-13	12	x	x
CC(C)N(CCc1ccncc1)C(=S)Nc1ccc(F)c(Cl)c1	31	9	-4	-17	1	7	-2
COCCCN1C(=O)c2[nH]nc(-c3cc(C)cc(C)c3O)c2C1c1ccc(O)c(OC)c1 (stereo unspecified)	-25	-5	2	-5	14	x	x
CN(Cc1ccccc1)S(=O)(=O)c1ccc2c(c1)n(C)c(=O)c(=O)n2C	32	4	-4	-9	19	1	20
COC(=O)Cn1c(=O)c2c(nc3n2CC(C)CN3Cc2ccccc2)n(C)c1=O (stereo unspecified)	31	-5	1	2	16	-6	-6
Cc1ccc(C(=O)N/C(=C\c2ccc(Br)cc2)c2nc(=S)[nH][nH]2)cc1	8	8	-10	0	-1	x	x
CN1C2CCC1/C(=C/c1cccn1C)C(=O)/C2=C\c1cccn1C	38	23	-3	-3	37	19	12
COc1ccc(N(CC(=O)Nc2cccc(N(C)S(C)(=O)=O)c2)S(=O)(=O)c2ccc(C)cc2)cc1	27	-4	-5	-4	28	10	1
CN(c1ccccc1)S(=O)(=O)c1cccc(NC(=O)Cc2n[nH]c(=O)c3ccccc23)c1	36	-8	-9	x	5	5	-6
COc1ccccc1C(=O)NCC(=O)NCCc1ccc(Cl)cc1	-35	-22	-7	-13	8	x	x
O=C(OCc1cccc([N+](=O)[O-])c1)c1cc2ccccc2oc1=O	45	-12	-10	-14	9	-7	0
Cc1cccc(NC(=O)c2cc([N+](=O)[O-])ccc2N2CCOCC2)c1C	x	x	-5	x	x	x	x
